Test results as given in ChEMBL document CHEMBL3525931, “Stereoselective interaction of pantoprazole with ABCG2. II. In vitro flux analysis” (Drug Metab Dispos, 2012).

Tests used:
[1] = target: T1, Broad substrate specificity ATP-binding cassette transporter ABCG2 (Homo sapiens, UniProt Q9UNQ0); test: Observed permeability in MDCK2 cells expressing human ABCG2 assessed as ABCG2-mediated basolateral to apical transport at 3 uM after 0.5 to 1 hrs by HPLC method; format: ADME, cell-based; conditions: mdck-ii
T1 sequence (Q9UNQ0 whole entry): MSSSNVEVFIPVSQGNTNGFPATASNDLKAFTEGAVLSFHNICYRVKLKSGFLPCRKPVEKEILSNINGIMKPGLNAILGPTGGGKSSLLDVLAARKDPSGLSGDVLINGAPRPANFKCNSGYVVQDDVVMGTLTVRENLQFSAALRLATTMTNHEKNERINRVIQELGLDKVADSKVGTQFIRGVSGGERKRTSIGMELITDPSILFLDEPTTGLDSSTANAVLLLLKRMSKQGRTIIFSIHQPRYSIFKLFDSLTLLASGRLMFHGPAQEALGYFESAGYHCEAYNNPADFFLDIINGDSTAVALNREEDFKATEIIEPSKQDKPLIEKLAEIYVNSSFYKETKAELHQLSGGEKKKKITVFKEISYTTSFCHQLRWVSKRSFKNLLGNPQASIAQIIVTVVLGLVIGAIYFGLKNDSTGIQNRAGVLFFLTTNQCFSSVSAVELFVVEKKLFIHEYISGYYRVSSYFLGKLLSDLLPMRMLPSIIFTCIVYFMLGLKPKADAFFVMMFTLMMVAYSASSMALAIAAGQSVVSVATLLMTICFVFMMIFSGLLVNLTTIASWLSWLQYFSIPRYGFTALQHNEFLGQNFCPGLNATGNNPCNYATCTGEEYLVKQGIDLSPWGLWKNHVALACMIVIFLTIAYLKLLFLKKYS
Procedure, shortened: (§1)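 Mock (empty pcDNA3.1) or rat Abcg2/human ABCG2-transfected MDCKII, G418-selected, seeded on 3.0-μm Transwell filters at 1.0×10^6 cells/well, grown 4 days to TEER >200 Ω·cm². Single isomer loaded apical or basolateral in serum-free Opti-MEM I with 0.2 μCi/ml [3H]mannitol, 37°C 5% CO2. Receiver sampled at 0.5 and 1 h. Quantified by HPLC-UV 290 nm. Permeability = initial rate/(area × donor concentration). Efflux ratio = B→A rate / A→B rate. n = 3, mean ± S.D.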

[2] = target: T1, Broad substrate specificity ATP-binding cassette transporter ABCG2; test: Observed permeability in MDCK2 cells expressing human ABCG2 assessed as ABCG2-mediated basolateral to apical transport at 10 uM after 0.5 to 1 hrs by HPLC method; format: ADME, cell-based; conditions: mdck-ii; procedure, shortened: as §1
[3] = target: T1, Broad substrate specificity ATP-binding cassette transporter ABCG2; test: Observed permeability in MDCK2 cells expressing human ABCG2 assessed as ABCG2-mediated basolateral to apical transport at 200 uM after 0.5 to 1 hrs by HPLC method; format: ADME, cell-based; conditions: mdck-ii; procedure, shortened: as §1
[4] = target: T1, Broad substrate specificity ATP-binding cassette transporter ABCG2; test: Maximum drug transport rate in MDCK2 cells expressing human ABCG2 assessed as ABCG2-mediated transport by HPLC method; format: ADME, cell-based; conditions: mdck-ii
Procedure, shortened: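 Kinetics came from the same Transwell bidirectional flux runs in rat Abcg2- or human ABCG2-MDCKII, with donor 3–200 μM single isomer. Cellular concentrations were predicted from a three-compartment model using PS_D from mock cells and PS_PC from mannitol. Apparent apical efflux permeability was fitted against predicted cellular concentration by saturable kinetics to give K_M and T_max.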

[5] = target: T2, Broad substrate specificity ATP-binding cassette transporter ABCG2 (Rattus norvegicus, UniProt Q80W57); test: Observed permeability in MDCK2 cells expressing rat ABCG2 assessed as ABCG2-mediated apical to basolateral transport at 50 uM after 0.5 to 1 hrs by HPLC method; format: ADME, cell-based; conditions: mdck-ii; procedure, shortened: as §1
T2 sequence (Q80W57 whole entry): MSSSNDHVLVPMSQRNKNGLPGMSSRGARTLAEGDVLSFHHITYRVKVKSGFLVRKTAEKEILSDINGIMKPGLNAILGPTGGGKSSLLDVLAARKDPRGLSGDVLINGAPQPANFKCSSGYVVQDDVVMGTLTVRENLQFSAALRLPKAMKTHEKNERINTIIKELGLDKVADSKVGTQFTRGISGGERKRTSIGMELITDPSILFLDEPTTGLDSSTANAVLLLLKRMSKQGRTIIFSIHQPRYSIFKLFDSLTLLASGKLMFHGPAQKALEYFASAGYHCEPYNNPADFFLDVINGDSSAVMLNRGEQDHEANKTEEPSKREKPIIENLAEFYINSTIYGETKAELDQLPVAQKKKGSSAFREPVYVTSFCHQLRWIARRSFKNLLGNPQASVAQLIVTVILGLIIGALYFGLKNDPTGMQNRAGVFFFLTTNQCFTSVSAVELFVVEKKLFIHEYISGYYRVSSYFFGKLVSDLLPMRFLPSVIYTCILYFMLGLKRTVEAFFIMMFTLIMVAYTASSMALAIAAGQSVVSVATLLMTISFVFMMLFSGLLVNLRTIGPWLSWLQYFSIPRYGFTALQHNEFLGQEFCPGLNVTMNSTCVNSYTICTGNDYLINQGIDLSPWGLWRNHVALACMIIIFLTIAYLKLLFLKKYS

[6] = target: T2, Broad substrate specificity ATP-binding cassette transporter ABCG2; test: Observed permeability in MDCK2 cells expressing rat ABCG2 assessed as ABCG2-mediated basolateral to apical transport at 3 uM after 0.5 to 1 hrs by HPLC method; format: ADME, cell-based; conditions: mdck-ii; procedure, shortened: as §1
[7] = target: T2, Broad substrate specificity ATP-binding cassette transporter ABCG2; test: Observed permeability in MDCK2 cells expressing rat ABCG2 assessed as ABCG2-mediated basolateral to apical transport at 30 uM after 0.5 to 1 hrs by HPLC method; format: ADME, cell-based; conditions: mdck-ii
Procedure, shortened: (§2)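 rAbcg2-transfected MDCKII monolayers seeded at 1.0×10^6 cells/well on 3.0-μm filters, grown 4 days to TEER >200 Ω·cm². Serum-free Opti-MEM I on both sides. Individual PAN isomer plus 0.2 μCi/ml [3H]mannitol loaded basolaterally, 37°C, 5% CO2. Receiver sampled at 0.5 and 1 h, PAN quantified by HPLC-UV 290 nm. P_obs = initial transfer rate/(area × initial donor concentration). Mean ± S.D., n = 3.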

[8] = target: T2, Broad substrate specificity ATP-binding cassette transporter ABCG2; test: Observed permeability in MDCK2 cells expressing rat ABCG2 assessed as ABCG2-mediated basolateral to apical transport at 50 uM after 0.5 to 1 hrs by HPLC method; format: ADME, cell-based; conditions: mdck-ii; procedure, shortened: as §2
[9] = target: T3, ABCG2 (Rattus norvegicus, UniProt Q80W57); test: Asymmetry efflux ratio in MDCK2 cells expressing rat ABCG2 assessed as ABCG2-mediated drug transport ratio at 10 uM after 0.5 to 1 hrs by HPLC method; format: ADME, cell-based; procedure, shortened: as §1
T3 sequence (Q80W57 whole entry): T2 sequence (Q80W57 whole entry)

[10] = target: T3, ABCG2; test: Asymmetry efflux ratio in MDCK2 cells expressing rat ABCG2 assessed as ABCG2-mediated drug transport ratio at 200 uM after 0.5 to 1 hrs by HPLC method; format: ADME, cell-based; procedure, shortened: as §1
[11] = Observed permeability in MDCK2 cells assessed as apical to basolateral transport at 50 uM after 0.5 to 1 hrs by HPLC method; format: ADME, cell-based, Canis lupus familiaris; conditions: dog, mdck-ii; procedure, shortened: as §1
[12] = Observed permeability in MDCK2 cells assessed as basolateral to apical transport at 3 to 200 uM after 0.5 to 1 hrs by HPLC method; format: ADME, cell-based, Canis lupus familiaris; conditions: dog, mdck-ii; procedure, shortened: as §1
[13] = Asymmetry efflux ratio in MDCK2 cells assessed as drug transport ratio at 3 uM after 0.5 to 1 hrs by HPLC method; format: ADME, cell-based, Canis lupus familiaris, MDCK-II; conditions: dog, MDCK; procedure, shortened: as §1
[14] = Asymmetry efflux ratio in MDCK2 cells assessed as drug transport ratio at 30 uM after 0.5 to 1 hrs by HPLC method; format: ADME, cell-based, Canis lupus familiaris, MDCK-II; conditions: dog, MDCK; procedure, shortened: as §1

Row | Papp [1] [uL/hr/cm2] | Papp [2] [uL/hr/cm2] | Papp [3] [uL/hr/cm2] | Drug transport [4] [nmol/hr.cm2] | Papp [5] [uL/hr/cm2] | Papp [6] [uL/hr/cm2] | Papp [7] [uL/hr/cm2] | Papp [8] [uL/hr/cm2] | efflux ratio at 10 µM [9] | efflux ratio at 200 µM [10] | Papp [11] [uL/hr/cm2] | Papp [12] [uL/hr/cm2] | efflux ratio at 3 µM [13] | efflux ratio at 30 µM [14] | SMILES
1 | 254 | 255 | 132 | 3.29 | 109 | 253 | 151 | 137 | 7.44 | 1.07 | 121 | 127 | 1.01 | 1.07 | COc1ccnc(C[S@+]([O-])c2nc3cc(OC(F)F)ccc3[nH]2)c1OC
2 | 258 | 246 | 179 | 10.2 | 79.1 | 238 | 206 | 194 | 11 | 1.29 | 123 | 126 | 1.01 | 1.06 | COc1ccnc(C[S@@+]([O-])c2nc3cc(OC(F)F)ccc3[nH]2)c1OC
